From ChEMBL document CHEMBL3351962, “Discovery of 1H-indole-2-carboxamides as novel inhibitors of the androgen receptor binding function 3 (BF3)” (J Med Chem, 2014) come the findings set out here.

One may read the IC50 as the point on the concentration scale where inhibition reaches its midpoint. Broadly, the inhibition is the percentage by which the read-out fell short of the control.

The source made the active and inactive calls. The calls are words filed in the database; no cut-off is given here.

Series [1] addresses T1, Androgen receptor (Homo sapiens, UniProt P10275).
T1 sequence (P10275 whole entry): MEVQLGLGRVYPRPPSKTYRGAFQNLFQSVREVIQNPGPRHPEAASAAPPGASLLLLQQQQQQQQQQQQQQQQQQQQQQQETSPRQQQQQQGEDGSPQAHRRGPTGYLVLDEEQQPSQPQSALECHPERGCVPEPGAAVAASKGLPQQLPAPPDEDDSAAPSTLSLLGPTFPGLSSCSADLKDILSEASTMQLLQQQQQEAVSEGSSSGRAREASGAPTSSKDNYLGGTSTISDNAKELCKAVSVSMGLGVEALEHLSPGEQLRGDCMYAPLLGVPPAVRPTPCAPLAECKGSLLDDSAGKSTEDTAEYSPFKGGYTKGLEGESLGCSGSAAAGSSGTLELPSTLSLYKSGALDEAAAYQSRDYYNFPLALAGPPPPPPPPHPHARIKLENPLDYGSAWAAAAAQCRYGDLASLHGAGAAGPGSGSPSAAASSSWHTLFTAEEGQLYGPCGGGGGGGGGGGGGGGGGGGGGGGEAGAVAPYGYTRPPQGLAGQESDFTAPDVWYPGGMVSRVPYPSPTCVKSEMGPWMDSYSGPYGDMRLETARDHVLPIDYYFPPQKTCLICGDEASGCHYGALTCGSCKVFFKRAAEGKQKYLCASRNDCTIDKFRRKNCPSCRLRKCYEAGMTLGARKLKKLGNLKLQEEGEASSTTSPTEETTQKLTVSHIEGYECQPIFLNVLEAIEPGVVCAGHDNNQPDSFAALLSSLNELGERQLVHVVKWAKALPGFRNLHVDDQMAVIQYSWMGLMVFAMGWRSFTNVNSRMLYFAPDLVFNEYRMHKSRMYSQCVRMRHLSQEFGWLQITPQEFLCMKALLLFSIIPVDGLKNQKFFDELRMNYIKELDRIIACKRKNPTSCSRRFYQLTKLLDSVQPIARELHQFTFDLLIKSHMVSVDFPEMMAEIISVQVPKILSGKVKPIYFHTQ
Put plainly: Inhibition of androgen receptor binding function 3 in human LNCAP cells containing androgen-responsive probasin-derived promoter assessed as reduction in PSA expression after 3 days by […] assay. Type of series: cell-based. The method, boiled down:
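PSA levels measured in LNCaP cells across a dose range (0−6.25 μM in dose-response curve); IC50 from the dose-dependent decrease of PSA.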

Series [2] concerns the target T2, Androgen receptor (Homo sapiens) (UniProt P10275).
T2 sequence (whole entry): T1 sequence (P10275 whole entry)
Put plainly: Displacement of SRC2 peptide from activation function 2 domain of androgen receptor (unknown origin).

Series [3] concerns the target T1, Androgen receptor. Put plainly: Inhibition of androgen receptor binding function 3 in eGFP-expressing human LNCAP cells containing androgen-responsive probasin-derived promoter assessed as reduction in androgen receptor transcriptional activity after 3 days. Type of series: cell-based. The method, boiled down: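 eGFP reporter of AR transcriptional activity in LNCaP cells; concentration titration (0−12.5 μM in dose-response); mean of two independent experiments in triplicate (n = 6), SEM; IC50 by fitting log inhibitor concentration vs % activation.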

Series [4] concerns the target T2, Androgen receptor (Homo sapiens). Put plainly: Displacement of androgen from androgen binding site of androgen receptor (unknown origin).
Series [5] shares this target. Put plainly: Inhibition of androgen receptor binding function 3 in eGFP-expressing human LNCAP cells containing androgen-responsive probasin-derived promoter assessed as reduction in androgen receptor transcriptional activity at 3 uM after 3 days. Format: cell-based.
Series [6] deals with LNCaP. The series is described as follows: Antiproliferative activity against human LNCAP cells after 4 days by MTS assay. Format: functional, cell-based. To be noted: 96 h. The method, boiled down:
(§1)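 MTS viability assay in LNCaP (androgen-stimulated), enzalutamide-resistant MR49F (LNCaP-derived) and androgen-independent PC3 cells; compounds added in serial concentrations, viability read after 4 days of incubation; IC50 from dose-response curves.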
Background: Formazan colour is commonly taken as a measure of viable cells.

Series [7] deals with PC-3. Put plainly: Antiproliferative activity against androgen receptor-independent human PC3 cells after 4 days by MTS assay. Type of series: functional, cell-based. The method, boiled down: as §1
Series [8] can be described thus: Antiproliferative activity against enzalutamide-resistant human MR49F cells after 4 days by MTS assay. To be noted: 96 h. Type of series: functional, cell-based. In short, it runs like this:
as §1

Series [9] deals with T2, Androgen receptor (Homo sapiens). The series is described as follows: Direct reversible binding affinity to super-streptavidin bound biotinylated androgen receptor ligand binding domain (unknown origin) expressed in Escherichia coli BL21 by bio-layer Interferometry assay. In short, it runs like this:
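Biolayer interferometry of direct, reversible binding to AR LBD; dose-response with compound at 0−50 μM or 0−100 μM.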
On the technique in general: BLI is a label-free optical method that tracks binding on a fibre tip over time.

Series [10] concerns the target T1, Androgen receptor.
A short description of series [11]: Solubility of the compound at high drug level. Type of series: physicochemical.
In series [12] the test system is MR49F. The series is described as follows: Antiproliferative activity against enzalutamide-resistant human MR49F cells at 10 uM after 4 days by MTS assay. Format: functional, cell-based.

In the case of `Cc1ccc2cc(C(=O)N(Cc3ccco3)C(C)C)[nH]c2c1`, the results for the concentration for half-maximal inhibition (IC50) in series [1] and in [3] were 850 nM and 1020 nM, respectively. Also, the inhibition result in [2] and in series [4] was “inactive” in each case. Moreover, in series [5], the inhibition was > 50%.
With `Cc1ccc(CN(C(=O)c2cc3ccc(F)cc3[nH]2)C(C)C)o1`, the half-inhibitory concentration (IC50) in series [6] amounted to 550 nM; in [8], 1310 nM; in series [1] it was 840 nM; in series [10] it was 2180 nM; in series [3] it was 700 nM. Further, the inhibition result in [7], in series [2] and in series [4] was “inactive” in each case. The result in [9] was Active. For the same compound, the inhibition in series [5] is > 50%.
For the compound `Cc1ccc(CN(C(=O)c2cc3ccccc3[nH]2)C(C)C)o1`, the IC50 turned out to be 3420 nM in [1] and 3320 nM in series [3]. The Activity entry in series [9] was “Dose-dependent effect”. Besides, the inhibition result in series [2] and in series [4] was “inactive” in each case. For the same compound, the inhibition in [5] was > 50%.
On to `Cc1ccc(CN(C(=O)c2cc3cc(F)ccc3[nH]2)C(C)C)o1`, for which the values for the concentration for half-maximal inhibition (IC50) in series [1] and in [3] were 1380 nM and 1100 nM, respectively. The inhibition entry in [2] and in series [4] was “inactive” throughout. The inhibition in [5] is > 50%.
`CC(C)N(Cc1ccco1)C(=O)c1cc2ccc(F)cc2[nH]1`: the results for the IC50 in series [1] and in series [3] were 530 nM and 430 nM, respectively. Besides, the inhibition result in [2] and in series [4] was “inactive” throughout. Moreover, in series [11], the solubility result is on record as “Insoluble”. Also, the inhibition in [5] is > 50%.
For `CN(Cc1ccc(Br)o1)C(=O)c1cc2ccc(F)cc2[nH]1`, the IC50 came out at 8090 nM in series [1] and 15700 nM in series [3]. The inhibition result in series [2] and in series [4] was “inactive” each time. The inhibition in series [5] is > 50%.
With `COCCN(Cc1ccco1)C(=O)c1cc2cc(F)ccc2[nH]1`, the IC50 in [1] was found to be 6620 nM; in series [3], 6470 nM. In addition, the inhibition entry in [2] and in series [4] was “inactive” each time. Further, the inhibition in series [5] was > 50%.
For the compound `CC(C)N(Cc1ccco1)C(=O)c1cc2cc(C(F)(F)F)ccc2[nH]1`, the IC50 was determined as 5290 nM in series [1] and 5200 nM in [3]. For the same compound, the inhibition result in [2] and in [4] was “inactive” throughout. The inhibition in [5] was > 50%.
In the case of `Cc1ccc(CN(C(=O)c2cc3cccc(F)c3[nH]2)C(C)C)o1`, the IC50 in [1] was 1200 nM; in series [3], 1000 nM. Also, the inhibition entry in [2] and in series [4] was “inactive” throughout. The inhibition in series [5] was > 50%.
Turning to `N#CCCN(Cc1ccccc1)C(=O)c1cc2ccccc2[nH]1`, the IC50 was 4580 nM in [1] and 7510 nM in [3]. Further, the inhibition entry in series [2] and in series [4] was “inactive” in each case. Besides, the inhibition in [5] is > 50%.
`Cc1ccc2[nH]c(C(=O)N(Cc3ccco3)C(C)C)cc2c1`: the 50% inhibitory concentration (IC50) was 1200 nM in [1] and 1300 nM in series [3]. The inhibition entry in series [2] and in series [4] was “inactive” each time. In addition, the inhibition in series [5] is > 50%.
As to `CC(C)N(Cc1ccco1)C(=O)c1cc2cc(F)ccc2[nH]1`, the IC50 in series [1] is 500 nM; in series [3], 600 nM. The inhibition entry in series [2] and in series [4] was “inactive” in each case. Moreover, the solubility entry in [11] is given as “Insoluble”. Besides, the inhibition in [5] is > 50%.
With `CN(Cc1ccc(Br)s1)C(=O)c1cc2ccc(F)cc2[nH]1`, the IC50 turned out to be 3060 nM in series [1] and 3530 nM in series [3]. For the same compound, the inhibition result in [2] and in series [4] was “inactive” throughout. The inhibition in series [5] is > 50%.
Regarding `O=C(c1cc2ccc(F)cc2[nH]1)N(Cc1ccco1)Cc1ccco1`, the figures for the IC50 in series [1] and in [3] were 5480 nM and 4040 nM, respectively. In addition, the inhibition entry in series [2] and in series [4] was “inactive” each time. For the same compound, the inhibition in series [5] is > 50%.
As to `CNC(=O)c1ccc(N2C(=S)N(c3ccc(C#N)c(C(F)(F)F)c3)C(=O)C2(C)C)cc1F`, in series [12], the inhibition result is “inactive”.
With `Cc1ccc2cc(C(=O)N(Cc3ccc(C)o3)C(C)C)[nH]c2c1`, the half-inhibitory concentration (IC50) was determined as 1650 nM in [1] and 2890 nM in series [3]. Besides, the inhibition entry in [2] and in series [4] was “inactive” each time. Also, in series [5], the inhibition was > 50%.
For `Cc1ccc2[nH]c(C(=O)N(Cc3ccc(C)o3)C(C)C)cc2c1`, the 50% inhibitory concentration (IC50) is 1770 nM in series [1] and 2670 nM in series [3]. The inhibition entry in [2] and in series [4] was “inactive” in each case. Also, the inhibition in [5] is > 50%.
For the compound `Cc1ccc(CN(C)C(=O)c2cc3cc(F)ccc3[nH]2)o1`, the half-maximal inhibitory concentration (IC50) in [1] was found to be 6560 nM; in [3], 9440 nM. Also, the inhibition entry in series [2] and in series [4] was “inactive” in each case. In [5], the inhibition is > 50%.
In the case of `CN(Cc1cccs1)C(=O)c1cc2ccc(F)cc2[nH]1`, the IC50 in series [1] is 5450 nM; in series [3], 3380 nM. In addition, the inhibition entry in [2] and in [4] was “inactive” throughout. Further, the inhibition in [5] is > 50%.
